Published values pooled from the literature.
Each line is one published result; the experiments were not run side by side.
Target: Ribosomal protein S6 kinase beta-1 (RPS6KB1, Homo sapiens, UniProt P23443)

N#CC1(c2ccccn2)CCN(Cc2cc(C(=O)O)c(=O)n3ccccc23)CC1
remaining binding (cell-free assay; competition with immobilised ligand; 1 µM): 96%

COc1cc(Nc2ncc(F)c(Nc3ccc4c(n3)NC(=O)C(C)(C)O4)n2)cc(OC)c1OC
inhibition (binding; 10 µM): 81%

C#Cc1n[nH]c2c(-c3cn([C@@H](C)c4ccccc4)c(=O)[nH]c3=O)cc(F)cc12
inhibition (enzyme activity; inhibitor; 0.1 µM): 18.6%

COc1ncccc1-c1cnn2ccc(N3CCN(C(=O)OC(C)C)CC3)nc12
remaining binding (binding; competition with immobilised ligand; 1 µM): 100%

Cn1cncc1[C@@](O)(COc1ccc(C#N)cc1-c1ccc(OC(F)(F)F)cc1)c1ccc(C#N)cc1
remaining binding (cell-free assay; competition with immobilised ligand; 1 µM): 94%

Cn1cc(-c2cc(F)cc(N3CCn4c(cc5c4CCCC5)C3=O)c2CO)cc(Nc2ccc(N3CCN(C4COC4)CC3)cn2)c1=O
inhibition (enzyme activity; inhibitor; 0.1 µM): 10%

C#Cc1n[nH]c2c(-c3cn([C@@H](C)c4ccccn4)c(=O)[nH]c3=O)cc(F)cc12
inhibition (enzyme activity; inhibitor; 0.1 µM): 10.2%

Nc1ncc(-c2nc(N3CCOCC3)nc(N3CCOCC3)n2)c(C(F)F)n1
remaining binding (binding; competition with immobilised ligand; 10 µM): 76%

CC(C)(C)c1cc(C=C(C#N)C#N)cc(Br)c1O
remaining activity (enzyme activity; inhibitor; 0.5 µM): 91.3%

Cn1cc(-c2cccc(N3CCc4c(sc5c4CC(C)(C)C5)C3=O)c2CO)cc(Nc2ccncn2)c1=O
inhibition (enzyme activity; inhibitor; 1 µM): 5%

Cc1nn(C)cc1-c1nc2c(N3CCN(Cc4ccc(Cl)cc4)CC3)c(Cl)cnc2[nH]1
remaining binding (binding; competition with immobilised ligand; 1 µM): 92%

O=c1[nH]c2ccccc2n1C1CCN(Cc2ccc(-c3[nH]c4cc5ncnc5cc4nc3-c3ccccc3)cc2)CC1
remaining signal (cell-free assay; 0.5 µM): 101%
